The text below walks through data of ChEMBL document CHEMBL4811218, “Discovery and optimization of withangulatin A derivatives as novel glutaminase 1 inhibitors for the treatment of triple-negative breast cancer” (Eur J Med Chem, 2021).

Assay [1] relates to MDA-MB-231. Put plainly: Antiproliferative activity against human MDA-MB-231 cells after 24 hrs by MTT assay. In kind it is functional, cell-based. The settings on record: MDA-MB-231, 24 h. A general note: Formazan colour is commonly taken as a measure of viable cells.
The target of assay [2] is T1, Glutaminase kidney isoform, mitochondrial (Homo sapiens) (UniProt O94925).
T1 sequence (whole entry): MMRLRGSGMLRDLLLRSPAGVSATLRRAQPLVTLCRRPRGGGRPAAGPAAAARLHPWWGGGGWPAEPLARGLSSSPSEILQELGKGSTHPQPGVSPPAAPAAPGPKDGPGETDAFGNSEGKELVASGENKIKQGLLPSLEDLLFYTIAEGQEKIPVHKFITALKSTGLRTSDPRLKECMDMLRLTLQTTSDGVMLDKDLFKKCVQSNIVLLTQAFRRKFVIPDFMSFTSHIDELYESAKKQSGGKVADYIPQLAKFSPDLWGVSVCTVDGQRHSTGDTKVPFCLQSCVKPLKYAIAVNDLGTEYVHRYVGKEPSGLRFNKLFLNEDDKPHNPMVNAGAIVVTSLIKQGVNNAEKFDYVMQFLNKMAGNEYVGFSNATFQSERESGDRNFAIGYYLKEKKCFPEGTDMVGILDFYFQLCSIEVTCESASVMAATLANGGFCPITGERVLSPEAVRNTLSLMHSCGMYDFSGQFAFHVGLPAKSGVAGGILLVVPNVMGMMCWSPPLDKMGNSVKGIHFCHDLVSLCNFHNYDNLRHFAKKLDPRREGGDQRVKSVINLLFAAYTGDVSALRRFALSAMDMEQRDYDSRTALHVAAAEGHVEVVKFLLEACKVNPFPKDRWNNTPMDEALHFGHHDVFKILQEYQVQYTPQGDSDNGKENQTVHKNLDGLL
In words: Inhibition of human GLS1 at 10 uM relative to control. In outline:
(§1)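 Human GLS1 hydrolase activity measured with a commercial GLS1 inhibitor screening kit, following the manufacturer's protocol. Single-point screening was run at 10 μM.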

Assay [3] relates to MDA-MB-231. Put plainly: Antiproliferative activity against human MDA-MB-231 cells after 24 hrs by MTT assay relative to control. The format is functional. The essentials:
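MDA-MB-231 cells kept in DMEM with 10% FBS at 37°C, 5% CO2. Seeded at 5×10^3 cells/well and left 24 h, then exposed to compounds at 0.078-10 µM for 24 h. 0.1% DMSO served as the vehicle control. MTT added for 4 h, formazan dissolved in DMSO, absorbance read at 570 nm. IC50 derived. Each run in triplicate, repeated at least three times.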

The target of assay [4] is T2, Glutaminase kidney isoform, mitochondrial (Homo sapiens, UniProt O94925).
T2 sequence (O94925 whole entry): T1 sequence (whole entry)
In words: Inhibition of human GLS1. The essentials: as §1

The structures appear in SMILES notation.

In the case of `CC(=O)O[C@H]1C=C([C@H](C)[C@H]2CC(C)=C(C)C(=O)O2)[C@@]2(C)CC[C@H]3[C@@H](C[C@H]4O[C@]45[C@@H](O)C=CC(=O)[C@]35C)[C@@]12O`, the figures for the IC50 in assay [1] and in assay [4] were 6.34 µM and 18.2 µM, respectively. Besides, in assay [2], the inhibition amounted to 41.4%. Moreover, the “inhibition (INH)” value in assay [3] is 74.7%.
For the molecule `CC(=O)O[C@H]1C=C([C@H](C)[C@H]2CC(C)=C(C)C(=O)O2)[C@@]2(C)CC[C@H]3[C@@H](C[C@H]4O[C@]45[C@@H](OC(=O)/C=C/C(=O)Nc4ccc(N(C)C)cc4)C=CC(=O)[C@]35C)[C@@]12O`, it took 1.56 µM to reach half-maximal inhibition in assay [1] (IC50). The inhibition in assay [2] was < 50%. The “inhibition (INH)” value in assay [3] is 72.1%.
The matching figures for `CC(=O)O[C@H]1C=C([C@H](C)[C@H]2CC(C)=C(C)C(=O)O2)[C@@]2(C)CC[C@H]3[C@@H](C[C@H]4O[C@]45[C@@H](OC(=O)CCCC(=O)Nc4nncs4)C=CC(=O)[C@]35C)[C@@]12O`: 2.17 µM, < 50% and 71.6%.

Broadly, the IC50 is the concentration that inhibits the measured activity by half. The inhibition is the change of the read-out against control, counted positive when it falls.
